Assays:
KNS-42 [1] = experiment: Antiproliferative activity against human KNS-42 cells assessed as cell growth inhibition incubated for 72 hrs by MTT assay; assay type: functional, cell-based; conditions: KNS-42, 72 h
Outline: (§1)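 Proliferation screen run in triplicate. IC50 is the compound dose giving 50% inhibition of cell proliferation.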

KNS-42 [2] = experiment: Cytotoxicity against human KNS-42 cells assessed as reduction in cell viability incubated for 72 hrs by PrestoBlue reagent based cell viability assay; assay type: functional; conditions: KNS-42, 72 h
Outline: (§2)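 Viability screen run in triplicate. IC50 is the compound dose giving 50% inhibition of cell viability, taken as cytotoxicity.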

[3] = Octanol-water partition coefficient, logP of the compound; assay type: physicochemical
[4] = Cytotoxicity against human BT-16 cells assessed as reduction in cell viability incubated for 72 hrs by PrestoBlue reagent based cell viability assay; assay type: functional; conditions: BT-16, 72 h; outline: as §2
[5] = Cytotoxicity against human HFF-1 cells assessed as reduction in cell viability incubated for 72 hrs by PrestoBlue reagent based cell viability assay; assay type: toxicity; outline: as §2
[6] = Cytotoxicity against human BT-12 cells assessed as reduction in cell viability incubated for 72 hrs by PrestoBlue reagent based cell viability assay; assay type: functional; conditions: BT-12, 72 h; outline: as §2
[7] = Antiproliferative activity against human BT-12 cells assessed as cell growth inhibition incubated for 72 hrs by MTT assay; assay type: functional, cell-based; conditions: BT-12, 72 h; outline: as §1
[8] = Antiproliferative activity against human HFF-1 cells assessed as cell growth inhibition incubated for 72 hrs by MTT assay; assay type: toxicity, cell-based; outline: as §1
Cannabinoid receptor 2 [9] = biological target: T1, Cannabinoid receptor 2 (Homo sapiens, UniProt P34972); experiment: Agonist activity at human CB2R expressed in mouse AtT20 cells at 10 uM by FLIPR membrane potential assay; assay type: functional, cell-based
Outline: (§3)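 Agonist mode: AtT-20 cells stably transfected with human CB1R or human CB2R; membrane potential responses recorded.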

Cannabinoid receptor 2 [10] = biological target: T1, Cannabinoid receptor 2; experiment: Antagonist activity at human CB2R expressed in mouse AtT20 cells at 10 uM by FLIPR membrane potential assay; assay type: functional, cell-based
Outline: (§4)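 AtT-20 cells stably carrying human CB1R or human CB2R were pre-incubated with compound or vehicle for 60 minutes. 500 nM CP 55940 was then added and membrane potential responses were recorded. IC50 is for inhibition of the agonist response.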

Daoy [11] = experiment: Cytotoxicity against human Daoy cells assessed as reduction in cell viability incubated for 72 hrs by PrestoBlue reagent based cell viability assay; assay type: functional; outline: as §2
Daoy [12] = experiment: Antiproliferative activity against human Daoy cells assessed as cell growth inhibition incubated for 72 hrs by MTT assay; assay type: functional, cell-based; outline: as §1
Cannabinoid receptor 1 [13] = biological target: T2, Cannabinoid receptor 1 (Homo sapiens, UniProt P21554); experiment: Antagonist activity at human CB1R expressed in mouse AtT20 cells at 10 uM by FLIPR membrane potential assay; assay type: functional, cell-based; outline: as §4
Cannabinoid receptor 1 [14] = biological target: T2, Cannabinoid receptor 1; experiment: Agonist activity at human CB1R expressed in mouse AtT20 cells at 10 uM by FLIPR membrane potential assay; assay type: functional, cell-based; outline: as §3
[15] = Antiproliferative activity against human BT-16 cells assessed as cell growth inhibition incubated for 72 hrs by MTT assay; assay type: functional, cell-based; conditions: BT-16, 72 h; outline: as §1
Cannabinoid receptor 2 [16] = biological target: T1, Cannabinoid receptor 2; experiment: Antagonist activity at human CB2R expressed in mouse AtT20 cells by FLIPR membrane potential assay; assay type: functional, cell-based
Outline: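 AtT-20 cells stably transfected with human CB2R; membrane potential response read out. Antagonist mode: cells pre-incubated with vehicle or compound for 60 min, then challenged with 500 nM CP 55940. IC50 derived from inhibition of the agonist response. Not active defined as <50% inhibition at 10 μM.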

T2 sequence (P21554 whole entry): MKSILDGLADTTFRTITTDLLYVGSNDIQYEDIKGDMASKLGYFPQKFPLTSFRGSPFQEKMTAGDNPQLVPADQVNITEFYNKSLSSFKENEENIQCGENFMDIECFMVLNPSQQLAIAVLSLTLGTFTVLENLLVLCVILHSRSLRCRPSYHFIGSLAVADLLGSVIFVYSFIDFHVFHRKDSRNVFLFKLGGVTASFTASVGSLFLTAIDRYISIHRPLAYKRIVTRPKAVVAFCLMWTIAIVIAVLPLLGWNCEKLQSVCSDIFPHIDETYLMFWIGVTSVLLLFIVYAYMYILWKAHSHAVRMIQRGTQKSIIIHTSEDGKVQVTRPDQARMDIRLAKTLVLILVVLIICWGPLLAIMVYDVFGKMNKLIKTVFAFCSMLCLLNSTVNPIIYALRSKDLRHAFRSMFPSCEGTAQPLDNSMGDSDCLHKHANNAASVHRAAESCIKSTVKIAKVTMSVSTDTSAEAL
T1 sequence (P34972 whole entry): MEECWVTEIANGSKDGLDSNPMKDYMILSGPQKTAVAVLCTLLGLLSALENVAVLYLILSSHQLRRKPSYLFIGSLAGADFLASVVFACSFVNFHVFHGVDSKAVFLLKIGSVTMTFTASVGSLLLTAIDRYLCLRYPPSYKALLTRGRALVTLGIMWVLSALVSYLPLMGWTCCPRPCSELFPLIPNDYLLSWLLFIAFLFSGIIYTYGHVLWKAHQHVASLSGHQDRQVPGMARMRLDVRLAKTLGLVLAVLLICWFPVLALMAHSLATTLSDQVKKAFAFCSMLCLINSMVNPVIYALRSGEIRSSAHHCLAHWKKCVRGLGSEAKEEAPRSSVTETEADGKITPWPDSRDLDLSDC

SMILES | IC50 (KNS-42 [1]) [µM] | IC50 (KNS-42 [2]) [µM] | further results
O=C(NC12CC3CC(CC(C3)C1)C2)c1c[nH]c2cc(Cl)cc(Cl)c2c1=O | 9.17 | > 10 | 
O=C(NC12CC3CC(CC(C3)C1)C2)c1cc2ccccc2[nH]1 | > 10 | 0.33 | 
O=C(NC12CC3CC(CC(C3)C1)C2)c1cc(=O)c2ccc(Cl)c(Cl)c2[nH]1 | > 10 | > 10 | 
O=C(NC12CC3CC(CC(C3)C1)C2)c1cc(=O)c2cc(Cl)ccc2[nH]1 | 6.11 | > 10 | 
O=C(NCc1ccc2c(c1)OCO2)c1cc2c(F)cc(F)cc2[nH]1 | > 10 | > 10 | 
O=C(NCc1ccccc1)c1cc2c(F)cc(F)cc2[nH]1 | 9.85 | 8.25 | logP [3]: 3.17; IC50 [4]: 1.81 µM; IC50 at 72 h [5]: 119 µM; IC50 [6]: 0.89 µM; IC50 [7]: 7.44 µM; IC50 at 72 h [8]: 65 µM; Activity (Cannabinoid receptor 2 [9]): < 50%; inhibition (Cannabinoid receptor 2 [10]): < 50%; IC50 (Daoy [11]): > 10 µM; IC50 (Daoy [12]): > 10 µM; inhibition (Cannabinoid receptor 1 [13]): < 50%; Activity (Cannabinoid receptor 1 [14]): < 50%; IC50 [15]: 6.06 µM
O=C(NC12CC3CC(CC(C3)C1)C2)c1cc(=O)c2c(Cl)ccc(Cl)c2[nH]1 | > 10 | > 10 | 
O=C(c1cc2c(F)cc(F)cc2[nH]1)N1CCN(C(=O)C23CC4CC(CC(C4)C2)C3)CC1 | 6.62 | 5.04 | Activity (Cannabinoid receptor 2 [9]): < 50%; inhibition (Cannabinoid receptor 2 [10]): < 50%; inhibition (Cannabinoid receptor 1 [13]): < 50%; Activity (Cannabinoid receptor 1 [14]): < 50%
O=C(CC12CC3CC(CC(C3)C1)C2)Nc1nc2ccccc2[nH]1 | 6.46 | > 10 | 
O=C(Cc1ccc(NC(=O)c2cc3c(F)cc(F)cc3[nH]2)cc1)NC12CC3CC(CC(C3)C1)C2 | 4.9 | > 10 | 
O=C(NC12CC3CC(CC(C3)C1)C2)c1c[nH]c2ccc(Cl)cc2c1=O | > 10 | > 10 | 
O=C(NC12CC3CC(CC(C3)C1)C2)c1n[nH]c2ccccc12 | > 10 | > 10 | 
COc1cccc(CNC(=O)c2cc3c(F)cc(F)cc3[nH]2)c1OC | > 10 | > 10 | 
O=C(NC12CC3CC(CC(C3)C1)C2)c1c[nH]c2c(Cl)ccc(Cl)c2c1=O | 2.92 | 9.06 | IC50 [4]: 1.96 µM; IC50 at 72 h [5]: 7.04 µM; IC50 [6]: 5.15 µM; IC50 [7]: 3.59 µM; IC50 at 72 h [8]: 3.85 µM; Activity (Cannabinoid receptor 2 [9]): < 50%; IC50 (Daoy [11]): 1.54 µM; IC50 (Daoy [12]): 4.71 µM; inhibition (Cannabinoid receptor 1 [13]): < 50%; Activity (Cannabinoid receptor 1 [14]): < 50%; IC50 [15]: 4.88 µM; IC50 (Cannabinoid receptor 2 [16]): 1.28 µM
O=C(NC12CC3CC(CC(C3)C1)C2)c1cc(=O)c2ccc(Br)cc2[nH]1 | > 10 | > 10 | 

— ChEMBL document CHEMBL5107937, “Synthesis and antitumour evaluation of indole-2-carboxamides against paediatric brain cancer cells” (RSC Med Chem, 2021)
